Reference: ChEMBL document CHEMBL1144209, “CYP19 (aromatase): exploring the scaffold flexibility for novel selective inhibitors” (Bioorg Med Chem, 2008)

What was measured:
[1] = biological target: T1, CYP17 (steroid 17-alpha-hydroxylase/17,20 lyase) (Homo sapiens, UniProt P05093); test: (§1) Inhibition of human CYP17 expressed in Escherichia coli coexpressing NADPH reductase at 2 uM
T1 sequence (P05093 whole entry): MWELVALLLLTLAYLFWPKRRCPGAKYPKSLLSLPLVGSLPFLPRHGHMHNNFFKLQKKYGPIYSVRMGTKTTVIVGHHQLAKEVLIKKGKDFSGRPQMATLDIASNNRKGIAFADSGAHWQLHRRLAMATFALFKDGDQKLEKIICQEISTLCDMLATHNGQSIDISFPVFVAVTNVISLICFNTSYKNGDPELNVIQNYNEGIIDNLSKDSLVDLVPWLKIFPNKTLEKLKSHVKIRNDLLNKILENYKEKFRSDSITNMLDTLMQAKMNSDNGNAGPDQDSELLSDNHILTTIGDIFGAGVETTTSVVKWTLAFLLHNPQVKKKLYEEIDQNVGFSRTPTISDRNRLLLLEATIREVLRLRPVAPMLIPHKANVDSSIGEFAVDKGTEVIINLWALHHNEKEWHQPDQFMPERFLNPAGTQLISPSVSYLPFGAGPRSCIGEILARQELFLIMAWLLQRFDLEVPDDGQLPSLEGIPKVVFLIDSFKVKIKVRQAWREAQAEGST
How it was run: (§2)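 Enzyme: 50,000g sediment from homogenized, fractionally centrifuged E. coli coexpressing human CYP17 and NADPH-P450 reductase. Substrate: progesterone, 25 µM. Values are means of at least three experiments, with deviations within 5%.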

Aromatase [2] = biological target: T2, Aromatase (Homo sapiens, UniProt P11511); test: Inhibition of human aromatase at 36 uM
T2 sequence (P11511 whole entry): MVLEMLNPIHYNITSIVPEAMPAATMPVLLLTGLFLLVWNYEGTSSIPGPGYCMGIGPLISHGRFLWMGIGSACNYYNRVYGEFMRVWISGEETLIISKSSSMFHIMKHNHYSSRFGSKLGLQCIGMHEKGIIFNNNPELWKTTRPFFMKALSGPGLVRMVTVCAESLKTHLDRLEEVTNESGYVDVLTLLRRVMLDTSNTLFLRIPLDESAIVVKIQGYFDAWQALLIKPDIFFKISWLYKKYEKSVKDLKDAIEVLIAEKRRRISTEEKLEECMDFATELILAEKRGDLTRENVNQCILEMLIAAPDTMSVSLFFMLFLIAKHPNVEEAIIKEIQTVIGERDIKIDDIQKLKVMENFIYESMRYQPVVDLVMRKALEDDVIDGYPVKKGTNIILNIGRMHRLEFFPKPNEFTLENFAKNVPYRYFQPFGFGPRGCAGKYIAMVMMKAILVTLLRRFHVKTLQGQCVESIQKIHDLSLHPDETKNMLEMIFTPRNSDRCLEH
How it was run: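 Aromatase source: microsomal fraction of fresh human term placenta. Substrate: [1β,2β-³H]testosterone, 500 nM. Read-out: tritiated water released on aromatization (³H₂O method). Values are means of at least three experiments, with deviations within 5%.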

Aromatase [3] = biological target: T2, Aromatase; test: Inhibition of human aromatase
[4] = biological target: T3, Steroid 17-alpha-hydroxylase/17,20 lyase (Homo sapiens, UniProt P05093); test: as §1; details: 2 µM; how it was run: as §2
T3 sequence (P05093 whole entry): T1 sequence (P05093 whole entry)

CC(C)(C)c1ccc(CN(Cc2ccc(Cl)cc2Cl)n2cnnc2)cc1 showed an inhibition at 2 µM [1] of 4% and an inhibition at 36 µM (Aromatase [2]) of 3.3%.
c1ccc(CN(Cc2cccc3ccsc23)n2ccnc2)cc1 gave an IC50 (Aromatase [3]) of 9960 nM and an inhibition at 2 µM [1] of 5.25%.
Work on Clc1ccc(CC(Cc2ccc(-c3ccccc3)cc2)n2ccnc2)s1 (stereo not drawn) yielded an IC50 (Aromatase [3]) of 1070 nM and an inhibition at 2 µM [1] of 25.7%.
Clc1ccc(CN(Cc2ccccc2)n2ccnc2)s1 gave an IC50 (Aromatase [3]) of 1060 nM and an inhibition at 2 µM [1] of 7.3%.
In the case of Clc1ccc(CN(Cc2ccc(-c3ccccc3)cc2)n2ccnc2)s1, the IC50 (Aromatase [3]) is reported as 1040 nM and the inhibition at 2 µM [1] is reported as 23.6%.
Clc1ccc(CN(CC/C=C/c2ccccc2)n2cncn2)c(Cl)c1 showed an IC50 (Aromatase [3]) of 17100 nM and an inhibition at 2 µM [1] of 21.1%.
In the case of CC(C)(C)c1ccc(CN(CC/C=C/c2ccccc2)n2cncn2)cc1, the IC50 (Aromatase [3]) is reported as 5060 nM and the inhibition at 2 µM [1] is reported as 12.4%.
For CC(C)(C)c1ccc(CN(Cc2cccc3ccccc23)n2ccnc2)cc1, the IC50 (Aromatase [3]) was 4590 nM and the inhibition at 2 µM [1] was 13%.
Clc1ccc(CN(Cc2cccc3ccccc23)n2ccnc2)c(Cl)c1 was tested, and the IC50 (Aromatase [3]) was 4000 nM and the inhibition at 2 µM [1] was 11.3%.
CC(C)(C)c1ccc(CN(Cc2ccc(-c3ccccc3)cc2)n2cncn2)cc1 gave an inhibition at 2 µM [1] of 6.03% and an inhibition at 36 µM (Aromatase [2]) of 19.8%.
Cc1ccccc1CC(Cc1ccc(-c2ccccc2)cc1)n1ccnc1 (stereo not drawn) was tested, and the IC50 (Aromatase [3]) was 1040 nM and the inhibition at 2 µM [1] was 25%.
Clc1ccccc1CC(Cc1ccc(-c2ccccc2)cc1)n1ccnc1 (stereo not drawn) gave an IC50 (Aromatase [3]) of 1090 nM and an inhibition at 2 µM [1] of 22.6%.
In the case of Fc1ccccc1CC(Cc1ccc(-c2ccccc2)cc1)n1ccnc1 (stereo not drawn), the IC50 (Aromatase [3]) is reported as 1370 nM and the Activity [4] is reported as “Not Active”.
Work on Clc1ccc(CC(Cc2ccc(-c3ccccc3)cc2)n2ccnc2)c(Cl)c1 (stereo not drawn) yielded an IC50 (Aromatase [3]) of 1240 nM and an inhibition at 2 µM [1] of 18.2%.
Fc1ccc(CC(Cc2ccc(-c3ccccc3)cc2)n2ccnc2)c(F)c1 (stereo not drawn) gave an IC50 (Aromatase [3]) of 260 nM and an inhibition at 2 µM [1] of 17.7%.
C(=C\c1ccccc1)/CCN(Cc1cccc2ccccc12)n1cnnc1 was tested, and the inhibition at 2 µM [1] was 6.1% and the inhibition at 36 µM (Aromatase [2]) was 14.8%.
Fc1ccccc1CN(Cc1ccc(-c2ccccc2)cc1)n1ccnc1 was tested, and the IC50 (Aromatase [3]) was 460 nM and the Activity [4] was “Not Active”.
C(=C\c1ccccc1)/CCN(Cc1ccc(-c2ccccc2)cc1)n1cnnc1 showed an inhibition at 2 µM [1] of 16.1% and an inhibition at 36 µM (Aromatase [2]) of 5.9%.
Compound Cc1ccc(CN(Cc2ccc(-c3ccccc3)cc2)n2ccnc2)cc1 has an IC50 (Aromatase [3]) of 2200 nM and an inhibition at 2 µM [1] of 29.1%.
With Clc1ccc(CN(Cc2cccc3ccccc23)n2cncn2)c(Cl)c1 the Activity [4] was “Not Active” and the inhibition at 36 µM (Aromatase [2]) was 24.9%.
C(=C\c1ccccc1)/CCN(Cc1ccc(-c2ccccc2)cc1)n1cncn1 showed an inhibition at 2 µM [1] of 12.4% and an inhibition at 36 µM (Aromatase [2]) of 31.4%.
Clc1ccc(CN(Cc2ccc(-c3ccccc3)cc2)n2ccnc2)c(Cl)c1 was tested, and the IC50 (Aromatase [3]) was 3650 nM and the inhibition at 2 µM [1] was 25.8%.
Work on CC(C)(C)c1ccc(CN(Cc2ccc(-c3ccccc3)cc2)n2cnnc2)cc1 yielded an inhibition at 2 µM [1] of 15.9% and an inhibition at 36 µM (Aromatase [2]) of 8.8%.
Compound Clc1ccc(CN(Cc2ccc(-c3ccccc3)cc2)n2cnnc2)c(Cl)c1 has an inhibition at 2 µM [1] of 13.1%.
With COc1ccc(CC(Cc2ccc(-c3ccccc3)cc2)n2ccnc2)cc1 (stereo not drawn) the IC50 (Aromatase [3]) was 1680 nM and the inhibition at 2 µM [1] was 38.8%.
c1ccc(CN(Cc2ccc(-c3ccccc3)cc2)n2ccnc2)cc1 was tested, and the IC50 (Aromatase [3]) was 1200 nM and the Activity [4] was “Not Active”.
For Cc1ccccc1CN(Cc1ccc(-c2ccccc2)cc1)n1ccnc1, the IC50 (Aromatase [3]) was 2960 nM and the inhibition at 2 µM [1] was 20.6%.
